# According to article PMC6880868 (Cancer cell, 2019):
# Assays:
# [1] = molecular target: STAT1 (Homo sapiens, UniProt P42224); assay: Bio-Layer Interferometry binding, STAT1
# How it was run: (§1)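 Purified recombinant human STAT proteins were biotinylated, then direct binding of the test compound was measured by Bio-Layer Interferometry to give Kd.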
# [2] = molecular target: DNA binding activity of STAT3 (Homo sapiens, UniProt P40763); assay: STAT3 DNA binding activity assay on nuclear extracts; format: cell-based; settings: 1 μM, 8 hr, MOLM-16 and SU-DHL-1
# How it was run: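 Nuclear extraction: cells were swelled 15 min on ice in hypotonic HEPES pH 7.9/10 mM KCl buffer with DTT and phosphatase/protease inhibitors. NP-40 was added (0.5% final), and nuclei were extracted 15 min at 4°C in 0.4 M NaCl HEPES buffer, then cleared at 5,000 × g. ELISA: 5 μg extract was bound 1 hr at room temperature in TransAM STAT ELISA wells. Wells then received STAT antibody (1:1000, 1 hr), HRP secondary (1 hr) and colour development.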
# [3] = molecular target: mouse STAT3 protein (Mus musculus, UniProt P42227); assay: Pharmacodynamics in mouse tissues; format: in vivo, CD-1 mice; settings: single dose 100 mg/kg i.v.
# How it was run: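 Female outbred CD-1 mice received a single i.v. dose. At set time points, liver, spleen, heart and kidney were collected and analysed by immunoblotting.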
# [4] = system: SU-DHL-1 xenograft; assay: SU-DHL-1 xenograft efficacy; format: in vivo, mice
# How it was run: (§2)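 NOD/SCID female mice were injected subcutaneously in 5 mg/ml Matrigel with MOLM-16 (3 × 10^6), SU-DHL-1 (1 × 10^7) or SUP-M2 (1 × 10^7) cells. At about 150 mm3, mice were size-matched and randomised. Test compound or vehicle (10% PEG400 + 90% PBS) was given on the indicated schedules. Tumours were measured 2–3 times weekly, with volume = length×width²/2. TGI was calculated from group medians.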
# [5] = system: MOLM-16 tumors; assay: MOLM-16 xenograft efficacy; format: in vivo, NOD/SCID female mice
# How it was run: as §2
# [6] = molecular target: monomeric and dimeric STAT3 protein (Homo sapiens, UniProt P40763); assay: Native electrophoresis and immunoblotting of STAT3 monomer/dimer; format: cell-based; settings: MOLM-16, 1 μM, within 5 hr
# [7] = system: SU-DHL-1; assay: RNA-seq analysis, SU-DHL-1; format: cell-based, human; settings: SU-DHL-1, 24 hr
# [8] = molecular target: mutated STAT3 proteins (Homo sapiens, UniProt P40763, Y705F); assay: Degradation of mutated STAT3 proteins in cells; format: cell-based; settings: DLD-1/STAT3 Y705F/Y705F cells, 1 μM, 24 hr
# [9] = system: mutated STAT3 proteins; assay: Degradation of mutated STAT3 proteins in cells; format: cell-based, human
# [10] = molecular target: T1, STAT3 (Homo sapiens, UniProt P40763); assay: Pharmacodynamics: STAT3 protein in xenograft tumors; format: in vivo, NOD/SCID mice bearing human xenograft tumors
# Target sequence in this assay (P40763 whole entry): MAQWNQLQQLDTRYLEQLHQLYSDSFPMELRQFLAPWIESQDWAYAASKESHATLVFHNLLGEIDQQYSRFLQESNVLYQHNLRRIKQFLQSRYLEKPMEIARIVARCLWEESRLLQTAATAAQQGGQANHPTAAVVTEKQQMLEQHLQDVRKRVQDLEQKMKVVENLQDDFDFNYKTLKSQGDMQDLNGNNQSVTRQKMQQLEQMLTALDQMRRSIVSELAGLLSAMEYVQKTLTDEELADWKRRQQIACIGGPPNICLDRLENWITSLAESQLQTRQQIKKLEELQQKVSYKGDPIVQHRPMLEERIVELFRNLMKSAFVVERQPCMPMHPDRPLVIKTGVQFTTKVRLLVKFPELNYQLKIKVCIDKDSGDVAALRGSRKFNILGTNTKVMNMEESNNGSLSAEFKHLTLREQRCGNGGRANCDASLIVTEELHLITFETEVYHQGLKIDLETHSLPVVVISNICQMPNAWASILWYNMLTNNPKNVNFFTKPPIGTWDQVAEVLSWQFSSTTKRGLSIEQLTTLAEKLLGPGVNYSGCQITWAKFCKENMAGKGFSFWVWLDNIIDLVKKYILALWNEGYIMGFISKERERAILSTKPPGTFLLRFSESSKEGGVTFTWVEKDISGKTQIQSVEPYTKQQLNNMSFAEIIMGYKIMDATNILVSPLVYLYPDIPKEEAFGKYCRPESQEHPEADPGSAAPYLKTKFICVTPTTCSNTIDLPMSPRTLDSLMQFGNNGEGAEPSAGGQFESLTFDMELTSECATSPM
# [11] = system: STAT3 target genes; assay: qRT-PCR of STAT3 target genes in MOLM-16 cells; format: cell-based, human; settings: MOLM-16, 1 μM, 8 hr
# [12] = system: STAT proteins in MOLM-16 and SU-DHL-1 tumors; assay: Multiplexed quantitative proteomics in xenograft tumors; format: in vivo, mice; settings: 25 mg/kg i.v., 6 hr
# [13] = molecular target: STAT3 protein (Mus musculus, UniProt P42227); assay: STAT3 degradation in murine cells; format: cell-based
# [14] = molecular target: STAT2 (Homo sapiens, UniProt P52630); assay: Bio-Layer Interferometry binding, STAT2
# How it was run: as §1
# [15] = system: mitochondrial STAT3; complex I and II; assay: Mitochondrial STAT3 and OXPHOS complex I/II enzyme activity; format: cell-based; settings: 24 hours
# [16] = system: STAT3 target genes; assay: qRT-PCR of STAT3 target genes in MOLM-16 tumors; format: in vivo, SCID mice; settings: single dose 25 mg/kg i.v.
# How it was run: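 SCID mice with MOLM-16 tumours received vehicle or test compound i.v. Total RNA was isolated from tumour lysates and STAT3 target genes were quantified by qRT-PCR.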
# [17] = molecular target: T1, STAT3; assay: Bio-Layer Interferometry binding, STAT3
# How it was run: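 Recombinant human STAT3 was biotinylated and binding measured by Bio-Layer Interferometry for Kd. Selectivity was taken from Kd values against other STATs.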
# Target sequence in this assay (P40763 127-688): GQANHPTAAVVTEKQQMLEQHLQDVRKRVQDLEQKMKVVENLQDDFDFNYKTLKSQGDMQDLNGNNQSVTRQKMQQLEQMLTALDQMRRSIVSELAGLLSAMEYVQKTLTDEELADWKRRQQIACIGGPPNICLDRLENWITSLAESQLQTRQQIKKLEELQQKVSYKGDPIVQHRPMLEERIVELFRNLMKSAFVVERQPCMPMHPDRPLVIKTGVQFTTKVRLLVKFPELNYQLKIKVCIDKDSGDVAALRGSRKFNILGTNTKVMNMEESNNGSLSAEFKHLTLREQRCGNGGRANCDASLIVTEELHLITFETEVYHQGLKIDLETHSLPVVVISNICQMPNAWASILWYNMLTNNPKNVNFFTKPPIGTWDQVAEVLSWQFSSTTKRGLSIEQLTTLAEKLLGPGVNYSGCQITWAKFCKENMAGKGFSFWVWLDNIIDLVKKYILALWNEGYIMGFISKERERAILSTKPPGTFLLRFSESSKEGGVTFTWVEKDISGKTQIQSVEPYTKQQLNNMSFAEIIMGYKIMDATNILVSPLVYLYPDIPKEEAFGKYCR
# [18] = molecular target: STAT6 (Homo sapiens, UniProt P42226); assay: Bio-Layer Interferometry binding, STAT6
# How it was run: as §1
# [19] = system: leukemia and lymphoma cell lines; assay: 4-day CellTiter Glo cell viability assay, leukemia and lymphoma cell line panel; format: cell-based, human
# [20] = Pharmacokinetics in tumor-bearing mice; format: in vivo, NOD/SCID female mice; settings: single i.v. dose 25 mg/kg; 1, 3 and 6 hr
# How it was run: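 In NOD/SCID female mice with subcutaneous MOLM-16 xenografts, mice were dosed i.v. Blood and tissues were collected at the indicated times, and drug levels were measured by a pharmacokinetics core.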
# [21] = system: MOLM-16; assay: 4-day CellTiter Glo cell viability assay, MOLM-16; format: cell-based; settings: Homo sapiens, MOLM16, 96 h, read-out: IC50, growth inhibition
# [22] = molecular target: T1, STAT3; assay: STAT3 protein degradation in human cells; format: cell-based
# How it was run: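 Treated cells were lysed in cell lysis buffer, resolved by SDS-PAGE, transferred to PVDF and probed by immunoblotting.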
# Target sequence in this assay (P40763 whole entry): as the sequence (P40763 whole entry) above
# [23] = 100 mg/kg weekly or 50 mg/kg twice weekly for 4 weeks
# Sequence of STAT6 (P42226 113-658): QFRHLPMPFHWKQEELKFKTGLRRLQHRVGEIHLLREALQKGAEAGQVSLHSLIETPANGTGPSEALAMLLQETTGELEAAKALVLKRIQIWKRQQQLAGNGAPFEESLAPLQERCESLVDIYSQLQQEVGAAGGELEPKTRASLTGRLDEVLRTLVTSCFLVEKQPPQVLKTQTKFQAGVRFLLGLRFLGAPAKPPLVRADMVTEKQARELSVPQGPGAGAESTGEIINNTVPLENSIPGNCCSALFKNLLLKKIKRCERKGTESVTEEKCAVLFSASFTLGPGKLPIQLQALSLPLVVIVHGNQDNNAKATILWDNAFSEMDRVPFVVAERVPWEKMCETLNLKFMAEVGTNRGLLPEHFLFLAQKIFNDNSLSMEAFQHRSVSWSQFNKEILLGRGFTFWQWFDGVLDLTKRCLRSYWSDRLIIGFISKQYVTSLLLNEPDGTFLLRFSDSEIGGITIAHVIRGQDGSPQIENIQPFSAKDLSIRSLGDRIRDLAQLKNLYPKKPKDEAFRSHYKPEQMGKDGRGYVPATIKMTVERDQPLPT
# Sequence of monomeric and dimeric STAT3 protein (P40763 whole entry): as the sequence (P40763 whole entry) above
# Sequence of DNA binding activity of STAT3 (P40763 whole entry): as above
# Sequence of STAT2 (P52630 138-702): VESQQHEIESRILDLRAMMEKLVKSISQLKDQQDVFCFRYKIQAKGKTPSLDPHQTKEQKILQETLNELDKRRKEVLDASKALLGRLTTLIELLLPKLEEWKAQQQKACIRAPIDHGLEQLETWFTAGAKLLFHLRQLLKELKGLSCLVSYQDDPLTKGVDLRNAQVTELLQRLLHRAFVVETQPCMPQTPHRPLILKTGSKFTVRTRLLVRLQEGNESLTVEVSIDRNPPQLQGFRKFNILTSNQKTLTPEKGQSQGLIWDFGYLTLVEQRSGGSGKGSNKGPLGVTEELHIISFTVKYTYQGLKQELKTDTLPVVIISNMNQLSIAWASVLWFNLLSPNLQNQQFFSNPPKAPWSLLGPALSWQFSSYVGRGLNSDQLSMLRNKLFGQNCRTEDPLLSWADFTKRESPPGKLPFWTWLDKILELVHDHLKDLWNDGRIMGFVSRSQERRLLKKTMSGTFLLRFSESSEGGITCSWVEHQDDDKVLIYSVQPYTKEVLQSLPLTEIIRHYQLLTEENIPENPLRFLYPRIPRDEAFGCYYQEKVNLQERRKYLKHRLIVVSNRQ
# Sequence of mutated STAT3 proteins (Homo sapiens, UniProt P40763, Y705F) (Q96SW2 whole entry): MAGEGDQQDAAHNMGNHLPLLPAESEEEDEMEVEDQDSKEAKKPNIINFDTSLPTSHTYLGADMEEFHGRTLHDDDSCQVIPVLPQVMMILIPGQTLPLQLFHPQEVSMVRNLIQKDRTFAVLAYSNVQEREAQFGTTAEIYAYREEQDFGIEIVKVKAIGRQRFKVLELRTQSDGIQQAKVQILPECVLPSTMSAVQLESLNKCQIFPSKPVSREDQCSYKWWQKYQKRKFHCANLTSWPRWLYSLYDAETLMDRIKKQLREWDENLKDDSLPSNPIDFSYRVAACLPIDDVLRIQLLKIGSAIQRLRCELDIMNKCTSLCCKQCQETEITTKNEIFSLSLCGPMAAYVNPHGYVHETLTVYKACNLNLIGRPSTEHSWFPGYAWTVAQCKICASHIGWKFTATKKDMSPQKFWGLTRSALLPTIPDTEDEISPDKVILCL
# Sequence of mutated STAT3 proteins (Homo sapiens, UniProt P40763, Y705F) (P40763 2-770 Y705F): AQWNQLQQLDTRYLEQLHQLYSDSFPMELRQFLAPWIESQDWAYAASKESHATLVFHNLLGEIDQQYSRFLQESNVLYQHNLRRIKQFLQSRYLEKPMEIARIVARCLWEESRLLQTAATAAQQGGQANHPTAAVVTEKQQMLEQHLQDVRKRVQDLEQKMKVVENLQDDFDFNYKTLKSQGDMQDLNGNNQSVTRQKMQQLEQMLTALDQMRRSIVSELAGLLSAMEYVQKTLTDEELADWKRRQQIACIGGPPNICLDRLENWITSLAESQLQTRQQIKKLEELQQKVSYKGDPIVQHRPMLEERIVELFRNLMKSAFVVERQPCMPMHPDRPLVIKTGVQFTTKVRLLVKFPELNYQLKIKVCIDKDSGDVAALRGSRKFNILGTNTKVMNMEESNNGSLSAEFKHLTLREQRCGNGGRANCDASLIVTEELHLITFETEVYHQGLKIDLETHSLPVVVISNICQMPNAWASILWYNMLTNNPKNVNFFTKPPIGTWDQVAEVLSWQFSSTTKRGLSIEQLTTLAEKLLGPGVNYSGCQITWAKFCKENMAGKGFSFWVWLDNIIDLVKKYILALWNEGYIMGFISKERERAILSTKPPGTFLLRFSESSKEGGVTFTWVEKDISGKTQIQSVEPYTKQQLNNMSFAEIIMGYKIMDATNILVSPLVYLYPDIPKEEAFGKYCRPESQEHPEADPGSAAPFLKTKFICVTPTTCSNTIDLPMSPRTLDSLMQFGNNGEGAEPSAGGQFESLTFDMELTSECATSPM
# Sequence of STAT1 (P42224 132-713): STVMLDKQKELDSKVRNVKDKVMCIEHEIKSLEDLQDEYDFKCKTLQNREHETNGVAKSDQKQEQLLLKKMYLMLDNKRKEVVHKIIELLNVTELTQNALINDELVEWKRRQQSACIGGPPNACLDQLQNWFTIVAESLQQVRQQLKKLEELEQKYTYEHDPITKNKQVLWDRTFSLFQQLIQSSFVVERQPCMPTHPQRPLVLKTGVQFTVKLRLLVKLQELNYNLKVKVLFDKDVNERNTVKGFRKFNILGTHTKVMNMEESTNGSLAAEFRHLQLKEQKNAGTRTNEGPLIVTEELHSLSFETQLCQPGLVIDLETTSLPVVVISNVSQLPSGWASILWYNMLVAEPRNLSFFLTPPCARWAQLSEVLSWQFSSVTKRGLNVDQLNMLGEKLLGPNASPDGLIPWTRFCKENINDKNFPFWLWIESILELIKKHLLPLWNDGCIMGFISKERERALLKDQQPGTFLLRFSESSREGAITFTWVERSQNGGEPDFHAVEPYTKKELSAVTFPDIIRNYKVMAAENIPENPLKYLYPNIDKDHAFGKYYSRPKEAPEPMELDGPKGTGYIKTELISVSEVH
# Sequence of STAT3 protein (P42227 whole entry): as the sequence (P40763 whole entry) above, with E760D counted along it
# Sequence of mouse STAT3 protein (P42227 whole entry): as the sequence (P40763 whole entry) above, with E760D counted along it
smiles,measurement,setting,value
"NC(=O)CC[C@H](NC(=O)[C@@H]1CC[C@@H]2CCN(C(=O)CCCCCC#Cc3cccc4c3CN(C3CCC(=O)NC3=O)C4=O)C[C@H](NC(=O)c3cc4cc(C(F)(F)P(=O)(O)O)ccc4[nH]3)C(=O)N21)C(=O)NC(c1ccccc1)c1ccccc1 (stereo partly drawn) [SD-36, ((2-(((5S,8S,10aR)-8-(((S)-5-amino-1-(benzhydrylamino)-1,5-dioxopentan-2-yl)carbamoyl)-3-(8-(2-(2,6-dioxopiperidin-3-yl)-1-oxoisoindolin-4-yl)oct-7-ynoyl)-6-oxodecahydropyrrolo[1,2-a][1,5]diazocin-5-yl)carbamoyl)-1H-indol-5-yl)difluoromethyl)phosphonic acid]",Kd,[1],1000 to 2000 nM
same,DNA binding activity of STAT3,[2],abolishes
same,"mouse STAT3 protein in liver, spleen, heart and kidney",[3],profound and durable depletion
same,tumor growth inhibited compared to the vehicle control,[4]; 50 mg/kg weekly,50%
same,tumor response,"[4]; 100 mg/kg on day 1, 3 and 5 per week",complete tumor regression
same,tumor response,[4]; 100 mg/kg weekly,rapid and complete tumor regression
same,tumors completely regressed,"[4]; 100 mg/kg weekly, after 2 doses, by day 12",7 out of 7
same,mice with no tumor returning,"[4]; 100 mg/kg weekly, day 122, >100 days after the last dosing",6 out of 7
same,tumor growth,"[4]; 25 and 50 mg/kg on day 1, 3 and 5 per week",effectively inhibited tumor growth
same,tumor volume reduced,"[4]; single dose 100 mg/kg, day 6",80%
same,persistence of regression after cessation of treatment,[5]; [23],at least 2 weeks
same,tumor response,[5]; [23],complete tumor regression
same,tumor growth,[5]; 25 and 50 mg/kg weekly for 4 weeks,effectively inhibited tumor growth
same,monomeric and dimeric STAT3 protein,[6],completely depletes
same,genes down-regulated by ≥2-fold (p≤0.05),[7],701 genes
same,genes up-regulated by ≥2-fold (p≤0.05),[7],726 genes
same,degradation of homozygous Y705F mutant STAT3,[8],effectively degrades
same,degradation of endogenous D661Y and K658R mutant STAT3,"[9]; 1 μM, 24 hr",efficiently degrades
same,degradation of STAT3 with mutations of Arg609 or Ser611/Ser613,"[9]; transfected MDA-MB-231, 1 μM, 16 hr",resistant to degradation
same,"STAT3 protein level in MOLM-16 tumors, of controls",[10]; 4 days after a single dose,< 50%
same,depletion of STAT3 protein in MOLM-16 and SU-DHL-1 tumors,"[10]; single dose, 6 hr",near-complete depletion
same,persistence of near-complete STAT3 depletion,"[10]; single dose, MOLM-16 and SU-DHL-1 tumors",> 24 h
same,duration of reduced STAT3 protein level,[10]; single i.v. dose,> 4 days
same,STAT3 protein depleted in MOLM-16 tumors,"[10]; single i.v. dose 25 mg/kg, 1 hr",> 80%
same,expression of a set of STAT3 target genes,[11],significantly down-regulated
same,effect on other STAT proteins in tumors,[12],no significant effect on other STAT proteins
same,STAT3 protein degradation in murine cells,[13],efficiently degraded
same,Kd,[14],~5000 nM
same,effect on complex I and II activity,[15],did not have a substantial effect
same,mitochondrial STAT3,[15],effectively depleted
same,expression of a set of STAT3 target genes in tumors,[16],significantly down-regulated
same,Kd,[17],~50 nM
same,binding selectivity for STAT3 over STAT1 and STAT4,[17]; BLI Kd,approximately 20 fold
same,Kd,[18],> 10000 nM
same,AML cell lines with strong growth-inhibitory activity,[19]; 9 AML cell lines,1 of 9
same,lymphoma cell lines with potent activity,[19]; 9 lymphoma cell lines,5 of 9
same,"drug exposure in plasma, tumor tissues and several organs",[20],good drug exposure
same,IC50,[21],35 nM
same,STAT3 protein depleted,"[22]; DEL, 250 nM, 7 hr",> 50%
same,STAT3 protein depleted,"[22]; KI-JK, 250 nM, 7 hr",> 50%
same,levels of activated pSTAT3 (Y705),"[22]; MOLM-16, 0.25 μM",effectively reduced
same,STAT3 protein depleted,"[22]; MOLM-16, 250 nM, 4 hr",> 90%
same,cellular STAT3 protein in SD-36 insensitive cell lines,[22]; SD-36 insensitive cell lines,effectively depleted
same,STAT3 protein depleted,"[22]; SU-DHL-1, 250 nM, 7 hr",> 50%
same,hook effect,"[22]; concentrations as high as 10 μM, all cell lines tested",not observed
same,levels of STAT3 protein in PBMCs,"[22]; human PBMCs, 24 hr",potently and effectively reduced
